Experimental data as given in publication PMC7747014 (Journal of medicinal chemistry, 2015).
Counter-ions that a name gives are not always drawn. Like-named read-outs stand apart in the source and are kept apart here. Blank lines part the entries; values can stand above or below the compound they belong to.

Tests used:
[1] = tested on: 60 common human cancer cell lines (NCI-60); assay: NCI-60 five-dose screen, mean-graph midpoint; format: cell-based
Procedure, shortened: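 NCI-DTP screen across 60 human cancer cell lines. One-dose prescreen at 10 μM; compounds passing the cutoff went to five concentrations, 100 μM to 10 nM. GI50 per cell line interpolated from five-dose data.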

[2] = tested on: ovarian OVACAR-3; settings: read-out: cytotoxicity (GI50 in μM) ovarian OVACAR-3; cited from earlier work
[3] = tested on: renal SN12C; settings: read-out: cytotoxicity (GI50 in μM) renal SN12C; cited from earlier work
[4] = tested on: 60 common human cancer cell lines (NCI-60); settings: cited from earlier work
[5] = tested on: lung HOP-62; settings: read-out: cytotoxicity (GI50 in μM) lung HOP-62; cited from earlier work
[6] = tested on: prostate DU-145; settings: read-out: cytotoxicity (GI50 in μM) prostate DU-145; cited from earlier work
[7] = target: T1, Human recombinant Top1 (Homo sapiens, UniProt P11387); settings: graded relative to 1 μM camptothecin; cited from earlier work
T1 sequence (P11387 1-765): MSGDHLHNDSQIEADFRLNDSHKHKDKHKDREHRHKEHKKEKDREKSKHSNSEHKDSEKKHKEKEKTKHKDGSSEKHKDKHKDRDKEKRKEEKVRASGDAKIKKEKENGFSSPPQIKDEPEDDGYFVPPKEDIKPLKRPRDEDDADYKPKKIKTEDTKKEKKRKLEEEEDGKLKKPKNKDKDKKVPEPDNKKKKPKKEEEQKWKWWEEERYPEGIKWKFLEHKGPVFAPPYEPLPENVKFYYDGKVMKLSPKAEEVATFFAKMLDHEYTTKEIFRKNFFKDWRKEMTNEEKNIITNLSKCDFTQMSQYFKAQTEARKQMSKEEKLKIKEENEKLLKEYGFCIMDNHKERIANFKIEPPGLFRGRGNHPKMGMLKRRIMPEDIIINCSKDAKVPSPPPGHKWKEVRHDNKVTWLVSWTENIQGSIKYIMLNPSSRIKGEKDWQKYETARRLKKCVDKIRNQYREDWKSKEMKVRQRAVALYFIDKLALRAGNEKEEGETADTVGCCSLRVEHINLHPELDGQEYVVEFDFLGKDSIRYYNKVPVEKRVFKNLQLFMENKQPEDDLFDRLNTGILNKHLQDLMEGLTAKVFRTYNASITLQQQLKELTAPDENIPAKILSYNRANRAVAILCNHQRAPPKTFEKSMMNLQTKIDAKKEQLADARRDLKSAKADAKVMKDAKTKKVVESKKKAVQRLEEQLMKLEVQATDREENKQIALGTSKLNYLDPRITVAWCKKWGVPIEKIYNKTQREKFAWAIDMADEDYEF

[8] = tested on: melanoma UACC-62; settings: read-out: cytotoxicity (GI50 in μM) melanoma UACC-62; cited from earlier work
[9] = tested on: breast MCF7; settings: read-out: cytotoxicity (GI50 in μM) breast MCF7; cited from earlier work
[10] = tested on: colon HCT-116; settings: read-out: cytotoxicity (GI50 in μM) colon HCT-116; cited from earlier work
[11] = tested on: CNS SF-539; settings: read-out: cytotoxicity (GI50 in μM) CNS SF-539; cited from earlier work
[12] = target: T1, Human recombinant Top1; assay: Top1-mediated DNA cleavage assay; format: biochemical; settings: graded relative to 1 μM camptothecin
[13] = target: recombinant TDP1 (Homo sapiens, UniProt Q9NUW8); assay: Gel-based assay measuring the inhibition of recombinant TDP1; format: biochemical; settings: for IC50: read-out: TDP1 inhibition, semiquantitative IC50 scale
Chain of recombinant TDP1 (Q9NUW8 whole entry): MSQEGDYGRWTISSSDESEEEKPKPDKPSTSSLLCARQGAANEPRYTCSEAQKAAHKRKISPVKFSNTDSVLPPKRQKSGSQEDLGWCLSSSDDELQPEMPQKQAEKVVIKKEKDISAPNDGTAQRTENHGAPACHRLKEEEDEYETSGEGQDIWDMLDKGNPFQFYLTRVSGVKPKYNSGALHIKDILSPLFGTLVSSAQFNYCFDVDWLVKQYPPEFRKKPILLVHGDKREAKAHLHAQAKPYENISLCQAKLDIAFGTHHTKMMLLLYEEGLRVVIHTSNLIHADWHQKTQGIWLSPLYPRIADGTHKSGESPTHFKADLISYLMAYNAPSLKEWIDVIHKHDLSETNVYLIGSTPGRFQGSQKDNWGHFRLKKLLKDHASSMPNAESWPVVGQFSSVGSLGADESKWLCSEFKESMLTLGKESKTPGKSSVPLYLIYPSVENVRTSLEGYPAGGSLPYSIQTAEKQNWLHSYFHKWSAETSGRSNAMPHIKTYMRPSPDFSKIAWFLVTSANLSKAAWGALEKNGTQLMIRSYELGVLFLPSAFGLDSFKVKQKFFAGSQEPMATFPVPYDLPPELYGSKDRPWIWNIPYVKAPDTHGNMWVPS

[14] = read-out: MGM values, range over the named series
[15] = read-out: MGM values, range over the named compounds
[16] = Homo sapiens, 60 cell, read-out: MGM

Structure (SMILES): COc1cc2c(cc1O)C(=O)c1c-2n(CCCN2CCOCC2)c(=O)c2cc([N+](=O)[O-])ccc12 [Compound 21, 9-Hydroxy-8-methoxy-6-(3-morpholinopropyl)-3-nitro-5H-indeno[1,2-c]isoquinoline-5,11(6H)-dione Hydrobromide]
GI50 [1, 14]: 16 to 21 nM

Structure (SMILES): COc1cc2c(cc1O)C(=O)c1c-2n(CCCN2CCOCC2)c(=O)c2cc(OC)c(OC)cc12 [Compound 10]
GI50 [2]: 0.03 µM
GI50 [3]: 0.02 µM
GI50 [4, 15]: 55 to 87 nM
GI50 [5]: 0.02 µM
GI50 [6]: 0.02 µM
Top1 cleavage [7]: +++++
GI50 [8]: 0.02 µM
GI50 [9]: 0.02 µM
GI50 [10]: 0.03 µM
GI50 [11]: 0.02 µM

Top1 cleavage [12]: ++(+)
IC50 [13]: 12000 to 37000 nM
Structure (SMILES): Br.COc1cc2c(cc1O)-c1c(c3ccc([N+](=O)[O-])cc3c(=O)n1CCCn1ccnc1)C2=O [Compound 34, 6-(3-(1H-Imidazol-1-yl)propyl)-8-hydroxy-9-methoxy-3-nitro-5H-indeno[1,2-c]isoquinoline-5,11(6H)-dione Hydrobromide]
GI50 [1, 16]: 740 nM

TDP1 inhibitory activity (in words) [13]: TDP1 inhibitors
IC50 [13]: 12000 to 37000 nM
Structure (SMILES): Br.COc1cc2c(cc1O)C(=O)c1c-2n(CCCN)c(=O)c2cc([N+](=O)[O-])ccc12 [Compound 25, 6-(3-Aminopropyl)-9-hydroxy-8-methoxy-3-nitro-5H-indeno[1,2-c]isoquinoline-5,11(6H)-dione Hydrobromide]
GI50 [1, 14]: 16 to 21 nM

TDP1 inhibitory activity (in words) [13]: TDP1 inhibitors
IC50 [13]: 12000 to 37000 nM
Structure (SMILES): Br.COc1cc2c(cc1O)-c1c(c3ccc([N+](=O)[O-])cc3c(=O)n1CCCN)C2=O [Compound 36, 6-(3-Aminopropyl)-8-hydroxy-9-methoxy-3-nitro-5H-indeno[1,2-c]isoquinoline-5,11(6H)-dione Hydrobromide]

Structure (SMILES): COc1cc2c(cc1O)C(=O)c1c-2n(CCCn2ccnc2)c(=O)c2cc([N+](=O)[O-])ccc12 [Compound 23, 6-(3-(1H-Imidazol-1-yl)propyl)-9-hydroxy-8-methoxy-3-nitro-5H-indeno[1,2-c]isoquinoline-5,11(6H)-dione Hydrobromide]
GI50 [1, 14]: 16 to 21 nM

Top1 cleavage [12]: ++++
TDP1 inhibitory activity (in words) [13]: TDP1 inhibitors
IC50 [13]: 37000 to 111000 nM
Structure (SMILES): Br.NCCCn1c2c(c3ccc([N+](=O)[O-])cc3c1=O)C(=O)c1cc(O)ccc1-2 [Compound 71, 6-(3-Aminopropyl)-9-hydroxy-3-nitro-5H-indeno[1,2-c]-isoquinoline-5,11(6H)-dione Hydrobromide]
GI50 [1, 16]: 120 nM

Top1 cleavage [12]: +++ (75–95% activity)
Structure (SMILES): O=C1c2cccc(O)c2-c2c1c1ccc([N+](=O)[O-])cc1c(=O)n2CCCn1ccnc1 [Compound 44, 6-(3-(1H-Imidazol-1-yl)propyl)-7-hydroxy-3-nitro-5H-indeno[1,2-c]isoquinoline-5,11(6H)-dione]

TDP1 inhibitory activity (in words) [13]: TDP1 inhibitors
IC50 [13]: 1000 to 12000 nM
Structure (SMILES): Br.NCCCn1c2c(c3ccc([N+](=O)[O-])cc3c1=O)C(=O)c1ccc(O)cc1-2 [Compound 63, 6-(3-Aminopropyl)-8-hydroxy-3-nitro-5H-indeno[1,2-c]-isoquinoline-5,11(6H)-dione Hydrobromide]
GI50 [1, 16]: 410 ± 1000 nM
GI50 [1, 14]: 56 to 407 nM

Top1 cleavage [12]: ++ (50–75% activity)
Structure (SMILES): O=C1c2cccc(O)c2-c2c1c1ccc([N+](=O)[O-])cc1c(=O)n2CCCN1CCOCC1 [Compound 43, 7-Hydroxy-6-(3-morpholinopropyl)-3-nitro-5H-indeno[1,2-c]-isoquinoline-5,11(6H)-dione]

Structure (SMILES): COc1cccc2c1-c1c(c3ccc([N+](=O)[O-])cc3c(=O)n1CCCN)C2=O [Compound 4]
GI50 [2]: 2.3 µM
GI50 [5]: 1.1 µM
GI50 [6]: 1.1 µM
Top1 cleavage [7]: ++++
GI50 [8]: 2.3 µM

Top1 cleavage [12]: ++ (50–75% activity)
TDP1 inhibitory activity (in words) [13]: TDP1 inhibitors
IC50 [13]: 12000 to 37000 nM
Structure (SMILES): Cl.NCCCn1c2c(c3ccc([N+](=O)[O-])cc3c1=O)C(=O)c1cccc(O)c1-2 [Compound 45, 6-(3-Aminopropyl)-7-hydroxy-3-nitro-5H-indeno[1,2-c]-isoquinoline-5,11(6H)-dione Hydrochloride]

Structure (SMILES): COc1cc2c(cc1O)C(=O)c1c-2n(CCCn2ccnc2)c(=O)c2cc(OC)c(OC)cc12 [Compound 11]
GI50 [2]: 0.02 µM
GI50 [3]: < 0.01 µM
GI50 [4, 15]: 55 to 87 nM
GI50 [5]: < 0.01 µM
GI50 [6]: < 0.01 µM
GI50 [8]: < 0.01 µM
GI50 [9]: < 0.01 µM
GI50 [10]: < 0.01 µM
GI50 [11]: < 0.01 µM

TDP1 inhibitory activity (in words) [13]: TDP1 inhibitors
IC50 [13]: 12000 to 37000 nM
Structure (SMILES): Br.NCCCn1c2c(c3ccc([N+](=O)[O-])cc3c1=O)C(=O)c1c(O)cccc1-2 [Compound 64, 6-(3-Amino-propyl)-10-hydroxy-3-nitro-5H-indeno[1,2-c]isoquinoline-5,11(6H)-dione Hydrobromide]
GI50 [1, 16]: 2000 nM
GI50 [1, 14]: 234 to 3550 nM

IC50 [13]: 1000 to 12000 nM
Structure (SMILES): O=C1c2ccccc2-c2c1c1ccccc1c(=O)n2CCCNCCCNCCCn1c2c(c3ccccc3c1=O)C(=O)c1ccccc1-2 [Compound 72]

Structure (SMILES): COc1cc2c(cc1O)-c1c(c3ccc([N+](=O)[O-])cc3c(=O)n1CCCN1CCOCC1)C2=O [Compound 32, 8-Hydroxy-9-methoxy-6-(3-morpholinopropyl)-3-nitro-5H-indeno[1,2-c]isoquinoline-5,11(6H)-dione Hydrobromide]
GI50 [1, 16]: 200 nM

Top1 cleavage [12]: +++++
Structure (SMILES): Br.O=C1c2cc(O)ccc2-c2c1c1ccc([N+](=O)[O-])cc1c(=O)n2CCCN1CCOCC1 [Compound 69, 9-Hydroxy-6-(3-morpholinopropyl)-3-nitro-5H-indeno[1,2-c]-isoquinoline-5,11(6H)-dione Hydrobromide]

Structure (SMILES): COc1cc2c(cc1O)-c1c(c3cc(OC)c(OC)cc3c(=O)n1CCCn1ccnc1)C2=O [Compound 9]
GI50 [2]: > 100 µM
GI50 ([4]; read-out: MGM, average GI50 across 60 cell lines): 42000 ± 7000 nM
GI50 [5]: > 100 µM
GI50 [6]: > 100 µM
Top1 cleavage [7]: ++(+)
GI50 [8]: 0.33 µM
GI50 [9]: 0.05 µM
GI50 [10]: > 100 µM

Structure (SMILES): O=C1c2c(O)cccc2-c2c1c1ccc([N+](=O)[O-])cc1c(=O)n2CCCn1ccnc1 [Compound 60, 6-(3-(1H-Imidazol-1-yl)propyl)-10-hydroxy-3-nitro-5H-indeno-[1,2-c]isoquinoline-5,11(6H)-dione Hydrobromide]
GI50 [1, 14]: 234 to 3550 nM

Top1 cleavage [12]: ++++
Structure (SMILES): Br.O=C1c2ccc(O)cc2-c2c1c1ccc([N+](=O)[O-])cc1c(=O)n2CCCN1CCOCC1 [Compound 55, 8-(Hydroxy)-6-(3-morpholinopropyl)-3-nitro-5H-indeno[1,2-c]-isoquinoline-5,11(6H)-dione]
GI50 [1, 14]: 56 to 407 nM

Structure (SMILES): COc1ccc2c(c1)C(=O)c1c-2n(CCCN)c(=O)c2cc([N+](=O)[O-])ccc12 [Compound 5]
GI50 [3]: < 0.01 µM
GI50 [5]: < 0.01 µM
Top1 cleavage [7]: +++++
GI50 [8]: < 0.01 µM
GI50 [10]: < 0.01 µM
GI50 [11]: < 0.01 µM

Structure (SMILES): O=C1c2c(O)cccc2-c2c1c1ccc([N+](=O)[O-])cc1c(=O)n2CCCN1CCOCC1 [Compound 56, 10-(Hydroxy)-6-(3-morpholinopropyl)-3-nitro-5H-indeno[1,2-c]-isoquinoline-5,11(6H)-dione]
GI50 [1, 16]: 3500 nM
GI50 [1, 14]: 234 to 3550 nM

Structure (SMILES): O=C1c2ccc(O)cc2-c2c1c1ccc([N+](=O)[O-])cc1c(=O)n2CCCn1ccnc1 [Compound 59, 6-(3-(1H-Imidazol-1-yl)propyl)-8-hydroxy-3-nitro-5H-indeno[1,2-c]isoquinoline-5,11(6H)-dione Hydrobromide]
GI50 [1, 14]: 56 to 407 nM
